This note sets out measurements from ChEMBL document CHEMBL3352088, “Novel derivatives of usnic acid effectively inhibiting reproduction of influenza A virus” (Bioorg Med Chem, 2014).

Each structure is given as a SMILES string.

A short description of this experiment: Antiviral activity against rimantidine, amantidine-resistant Influenza A virus (A/California/07/09(H1N1)) pdm09 infected in MDCK cells assessed as inhibition of viral replication after 1 hrs by hemagglutination assay. It is filed as functional, Influenza A virus (A/California/07/2009(H1N1)). The conditions noted are these: read-out: ED50 (the source's name). A digest of the protocol: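 MDCK cells were pre-incubated 1 h at 37°C with serial twofold compound dilutions in MEM containing 2 mM arginine, 2 mM glutamine and 2 microgram/mL trypsin, then infected and cultured 48 h at 36°C. Supernatant was mixed with 1% chicken erythrocytes for 1 h at room temperature to read hemagglutination titer. ED50 is the concentration that halves virus production versus untreated cells.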
As to `CC(=O)c1c(O)c(C)c(O)c2c1OC1=Cc3c(c(C)nn3-c3ccccc3)C(=O)[C@@]12C`, the EC50 is 69.5 µM.

On to `CC(=O)c1c(O)c(C)c(O)c2c1OC1=Cc3c(c(C)nn3-c3ccccc3)C(=O)[C@]12C`, for which the EC50 came to 56.3 µM.

`CC(=O)c1c(O)c(C)c(O)c2c1OC1=Cc3c(c(C)nn3-c3ccccc3)[C@@H](O)[C@@]12C`: the EC50 came out at 2.4 µM.

Consider `CC(=O)c1c(O)c(C)c(O)c2c1OC1=CC(=O)/C(=C(/C)NCC(=O)O)C(=O)[C@@]12C`, for which the EC50 came to 11.2 µM.

Consider `CC(=O)c1c(O)c(C)c(O)c2c1OC1=CC(=O)/C(=C(/C)NCC(=O)O)C(=O)[C@]12C`, for which the EC50 worked out at 10.7 µM.

With `CC(=O)c1c(O)c(C)c(O)c2c1OC1=CC(=O)/C(=C(/C)NCCC(=O)O)C(=O)[C@@]12C`, the EC50 is 7.2 µM.

As to `CC(=O)c1c(O)c(C)c(O)c2c1OC1=CC(=O)/C(=C(/C)NCCC(=O)O)C(=O)[C@]12C`, the EC50 was 14.5 µM.

Regarding `CC(=O)C1=C(O)C=C2O[C@]34O[C@@]3(C(C)=O)C(=O)C(C)=C(O)[C@]4(O)[C@@]2(C)C1=O`, the EC50 is 10.6 µM.

As for `CC(=O)c1c(O)c(C)c(O)c2c1OC1=CC(=O)/C(=C(/C)NCCCC(=O)O)C(=O)[C@@]12C`, the EC50 came to 35 µM.

Take `CSCC[C@H](N/C(C)=C1\C(=O)C=C2Oc3c(C(C)=O)c(O)c(C)c(O)c3[C@@]2(C)C1=O)C(=O)O`: the EC50 stood at 4.2 µM.

On to `CC(=O)C1=C(O)C[C@H]2Oc3c(C(C)=O)c(O)c(C)c(O)c3[C@@]2(C)C1=O`, for which the EC50 is 8.1 µM.

With `CC(=O)c1c(O)c(C)c(O)c2c1OC1=CC(=O)/C(=C(/C)N[C@@H](CC(C)C)C(=O)O)C(=O)[C@@]12C`, the EC50 amounted to 6.6 µM.

Turning to `CC(=O)c1c(O)c(C)c(O)c2c1OC1=CC(=O)/C(=C(/C)N[C@H](CC(=O)O)CC(C)C)C(=O)[C@]12C`, the EC50 turned out to be 6.6 µM.

As to `CC(=O)c1c(O)c(C)c(O)c2c1OC1=CC(=O)/C(=C(/C)NCCCC(=O)O)C(=O)[C@]12C`, the EC50 came out at 28 µM.

With `CC(=O)c1c(O)c(C)c(O)c2c1OC1=Cc3c(c(C)nn3-c3cccc(C(F)(F)F)c3)C(=O)[C@@]12C`, the EC50 amounted to 68.4 µM.

Regarding `CC(=O)c1c(O)c(C)c(O)c2c1OC1=Cc3c(c(C)nn3-c3ccccc3)[C@H](O)[C@]12C`, the EC50 came to 12 µM.

For `COc1c(C)c(O)c(C(=O)/C=C/c2ccccc2)c2c1[C@]1(C)C(=Cc3c(c(C)nn3-c3ccccc3)[C@H]1O)O2`, the EC50 is 32.7 µM.

In the case of `COc1c(C)c(O)c(C(=O)/C=C/c2ccc(Cl)cc2)c2c1[C@]1(C)C(=Cc3c(c(C)nn3-c3ccccc3)[C@H]1O)O2`, the EC50 amounted to 55.1 µM.

As for `COc1ccccc1/C=C/C(=O)c1c(O)c(C)c(OC)c2c1OC1=Cc3c(c(C)nn3-c3ccccc3)[C@@H](O)[C@@]12C`, the EC50 is 82.7 µM.

Consider `COc1ccc(/C=C/C(=O)c2c(O)c(C)c(OC)c3c2OC2=Cc4c(c(C)nn4-c4ccccc4)[C@@H](O)[C@@]23C)cc1OC`, for which the EC50 was 34.5 µM.

For the molecule `COc1cccc(/C=C/C(=O)c2c(O)c(C)c(OC)c3c2OC2=Cc4c(c(C)nn4-c4ccccc4)[C@@H](O)[C@@]23C)c1OC`, the EC50 amounted to 50.7 µM.

With `COc1ccc(/C=C/C(=O)c2c(O)c(C)c(OC)c3c2OC2=Cc4c(c(C)nn4-c4ccccc4)[C@@H](O)[C@@]23C)c(OC)c1OC`, the EC50 is 32.8 µM.

For `COc1cc(/C=C/C(=O)c2c(O)c(C)c(OC)c3c2OC2=Cc4c(c(C)nn4-c4ccccc4)[C@@H](O)[C@@]23C)cc(OC)c1OC`, the EC50 was determined as 8.2 µM.

Take `COc1ccc(OC)c(/C=C/C(=O)c2c(O)c(C)c(OC)c3c2OC2=Cc4c(c(C)nn4-c4ccccc4)[C@@H](O)[C@@]23C)c1`: the EC50 was 25.9 µM.

As to `COc1ccc(/C=C/C(=O)c2c(O)c(C)c(OC)c3c2OC2=Cc4c(c(C)nn4-c4ccccc4)[C@@H](O)[C@@]23C)c(OC)c1`, the EC50 worked out at 25.9 µM.

As for `COc1c(C)c(O)c(C(=O)/C=C/c2ccc(SC)cc2)c2c1[C@]1(C)C(=Cc3c(c(C)nn3-c3ccccc3)[C@H]1O)O2`, the EC50 turned out to be 53 µM.

In the case of `COc1cccc(/C=C/C(=O)c2c(O)c(C)c(OC)c3c2OC2=Cc4c(c(C)nn4-c4ccccc4)C(=O)[C@@]23C)c1OC`, the EC50 was 8.7 µM.

Regarding `COc1ccc(-c2cc(-c3c(O)c(C)c(OC)c4c3OC3=Cc5c(c(C)nn5-c5ccccc5)[C@@H](O)[C@@]34C)n[nH]2)cc1`, the EC50 turned out to be 102 µM.

Consider `COc1c(C)c(O)c(C(=O)/C=C/c2ccccc2)c2c1[C@@]1(C)C(=Cc3c(c(C)nn3-c3ccccc3)[C@@H]1O)O2`, for which the EC50 was 60.6 µM.

With `COc1c(C)c(O)c(C(=O)/C=C/c2ccc(Cl)cc2)c2c1[C@@]1(C)C(=Cc3c(c(C)nn3-c3ccccc3)[C@@H]1O)O2`, the EC50 came out at 79.4 µM.

Consider `COc1ccccc1/C=C/C(=O)c1c(O)c(C)c(OC)c2c1OC1=Cc3c(c(C)nn3-c3ccccc3)[C@H](O)[C@]12C`, for which the EC50 stood at 64.9 µM.

In the case of `COc1cccc(/C=C/C(=O)c2c(O)c(C)c(OC)c3c2OC2=Cc4c(c(C)nn4-c4ccccc4)[C@H](O)[C@]23C)c1OC`, the EC50 came out at 76.4 µM.

Consider `CC(=O)C1=C(O)C=C2Oc3c4c(c(C)c(O)c3[C@]2(C)C1=O)OCC4=O`, for which the EC50 stood at 64.3 µM.

Regarding `CC(=O)C1=C(O)C=C2Oc3c4c(c(C)c(O)c3[C@@]2(C)C1=O)OCC4=O`, the EC50 was determined as 64.3 µM.

For the molecule `COc1ccccc1/C=C1\Oc2c(C)c(O)c3c(c2C1=O)OC1=CC(O)=C(C(C)=O)C(=O)[C@@]13C`, the EC50 was determined as 4.8 µM.

As to `CC(=O)C1=C(O)C=C2Oc3c4c(c(C)c(O)c3[C@@]2(C)C1=O)O/C(=C\c1ccc(Br)cc1)C4=O`, the EC50 turned out to be 4.7 µM.

For the molecule `CC(=O)C1=C(O)C=C2Oc3c4c(c(C)c(O)c3[C@@]2(C)C1=O)O/C(=C\c1ccncc1)C4=O`, the EC50 came out at 7.7 µM.

As to `CC(=O)C1=C(O)C=C2Oc3c4c(c(C)c(O)c3[C@@]2(C)C1=O)O/C(=C\c1cccnc1)C4=O`, the EC50 worked out at 7 µM.

On to `CC(=O)C1=C(O)C=C2Oc3c(C(=O)CSc4nc5ccccc5s4)c(O)c(C)c(O)c3[C@@]2(C)C1=O`, for which the EC50 is 29.5 µM.

For the molecule `CC(=O)C1=C(O)C=C2Oc3c(C(=O)CSc4nc5ccccc5o4)c(O)c(C)c(O)c3[C@@]2(C)C1=O`, the EC50 is 2 µM.

On to `CC(=O)C1=C(O)C=C2Oc3c(C(=O)CSCc4ccccc4)c(O)c(C)c(O)c3[C@@]2(C)C1=O`, for which the EC50 is 2.1 µM.

Consider `CC(=O)C1=C(O)C=C2Oc3c(C(=O)CSCc4ccc(C)cc4)c(O)c(C)c(O)c3[C@@]2(C)C1=O`, for which the EC50 worked out at 2.1 µM.

Take `CC(=O)C1=C(O)C=C2Oc3c(C(=O)CSCc4ncccc4C(=O)O)c(O)c(C)c(O)c3[C@@]2(C)C1=O`: the EC50 came out at 56.3 µM.

Regarding `COc1c(C)c(O)c2c(c1C(=O)CSC1=NCCS1)OC1=CC(O)=C(C(C)=O)C(=O)[C@@]12C`, the EC50 turned out to be 14.7 µM.

In the case of `COc1ccc2[nH]c(SCC(=O)c3c(OC)c(C)c(O)c4c3OC3=CC(O)=C(C(C)=O)C(=O)[C@@]34C)nc2c1`, the EC50 turned out to be 24.3 µM.

For `COc1c(C)c(O)c2c(c1C(=O)CSc1nc3ccccc3o1)OC1=CC(O)=C(C(C)=O)C(=O)[C@]12C`, the EC50 stood at 23.7 µM.

On to `COc1c(C)c(O)c2c(c1C(=O)CSCCC(=O)O)OC1=CC(O)=C(C(C)=O)C(=O)[C@@]12C`, for which the EC50 turned out to be 161 µM.

`CC(=O)C1=C(O)C=C2Oc3c(C(C)=O)c(OC(F)(Cl)C(F)F)c(C)c(O)c3[C@@]2(C)C1=O` (stereo not given in full): the EC50 is 7.2 µM.

As for `CC(=O)C1=C(O)C=C2Oc3c(C(C)=O)c(OC(=O)c4ccccc4Br)c(C)c(OC(=O)c4ccccc4Br)c3[C@@]2(C)C1=O`, the EC50 was found to be 7.8 µM.

In the case of `CC(=O)C1=C(O)C=C2O[C@@]34O[C@]3(C(C)=O)C(=O)C(C)=C(O)[C@@]4(O)[C@]2(C)C1=O`, the EC50 amounted to 28.7 µM.

As to `CC(=O)[C@@]12O[C@@]13OC1=Cc4c(c(C)nn4-c4ccccc4)C(=O)[C@]1(C)[C@@]3(O)C(O)=C(C)C2=O`, the EC50 was 13.4 µM.

On to `COc1c(C)c(O)c(C(C)=O)c2c1[C@]1(C)C(=Cc3c(c(C)nn3-c3ccccc3)CC13CO3)O2` (single isomer, unassigned; (+)), for which the EC50 worked out at 262 µM.

Regarding `COc1c(C)c(O)c(C(=O)/C=C/c2ccccc2)c2c1[C@]1(C)C(=Cc3c(c(C)nn3-c3ccccc3)CC13CO3)O2` (single isomer, unassigned; (+)), the EC50 stood at 5.5 µM.

For the molecule `CC(=O)C1=C(O)C=C2Oc3c(C(C)=O)c(O)c(C)c(O)c3[C@@]2(C)C1=O` [(+)-USNIC ACID], the EC50 was determined as 51.7 µM.

Regarding `CC(=O)C1=C(O)C=C2Oc3c(C(C)=O)c(O)c(C)c(O)c3[C@]2(C)C1=O` [(-)-USNIC ACID], the EC50 is 13.1 µM.
